ChEMBL document CHEMBL4354826, “Structure-Based Discovery of SD-36 as a Potent, Selective, and Efficacious PROTAC Degrader of STAT3 Protein” (J Med Chem, 2019)
The source made the active and inactive calls. The rule behind the calls is not given here.

What was measured:
Mus musculus [1] = experiment: In vivo degradation of phosphorylated STAT3 Y705 in SCID mouse xenografted with MOLM-16 cells at 50 mg/kg, iv measured upto 1 hr by Western blot analysis relative to control; assay type: functional
Procedure, shortened: (§1)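 SCID mice bearing subcutaneous Molm-16 tumors (3 × 10^6 cells in Matrigel; treated at ~150 mm3) given a single intravenous dose in 10% PEG400 + 90% PBS, or vehicle. Tumors harvested at time points. Lysates immunoblotted for total STAT3 and pSTAT3 Y705, compared with vehicle control.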

[2] = target: Protein cereblon/Signal transducer and activator of transcription 5A (Homo sapiens) (UniProt P42229+Q96SW2); experiment: Protac activity at CRBN/STAT5A in human MOLM16 cells assessed as degradation of STAT5A at 0.01 to 10 uM incubated for 4 hrs by Western blot analysis; assay type: cell-based
Procedure, shortened: (§2)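 Molm-16 cells treated 4 h with test compound at 0.01–10 μM, or control compounds at 10 μM. Lysates separated by SDS–PAGE, transferred to PVDF, blocked 1 h in 5% blocker/TBST, probed for each STAT protein, and detected by chemiluminescence.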

[3] = Antitumor activity against human MOLM16 cells xenografted in […] mouse assessed as tumor regression at 25 or 50 mg/kg, iv administered 3 times per week for 3 weeks; assay type: functional
Homo sapiens [4] = organism: Homo sapiens; experiment: Selectivity index, ratio of protac activity at CRBN/STAT4 in human MOLM16 cells to protac activity at CRBN/STAT3 in human MOLM16 cells; assay type: cell-based
Procedure, shortened: (§3)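 Molm-16 cells treated 4 h with compound at 0.01–10 μM, or controls at 10 μM. Western blot of lysates: SDS–PAGE, PVDF, 1 h block in 5% blocker/TBST, primary and secondary antibodies, chemiluminescent detection. STAT1, -2, -4, -5A/B and -6 levels read against STAT3 to give degradation selectivity.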

[5] = target: Protein cereblon/Signal transducer and activator of transcription 3 (Homo sapiens, UniProt P40763+Q96SW2); experiment: Protac activity at CRBN/STAT3 in human MOLM16 cells assessed as degradation of STAT3 at 0.01 to 10 uM incubated for 4 hrs by Western blot analysis; assay type: cell-based; procedure, shortened: as §2
Homo sapiens [6] = organism: Homo sapiens; experiment: Selectivity index, ratio of protac activity at CRBN/STAT5A in human MOLM16 cells to protac activity at CRBN/STAT3 in human MOLM16 cells; assay type: cell-based; procedure, shortened: as §3
Homo sapiens [7] = organism: Homo sapiens; experiment: Selectivity index, ratio of protac activity at CRBN/STAT2 in human MOLM16 cells to protac activity at CRBN/STAT3 in human MOLM16 cells; assay type: cell-based; procedure, shortened: as §3
Homo sapiens [8] = organism: Homo sapiens; experiment: Selectivity index, ratio of protac activity at CRBN/STAT1 in human MOLM16 cells to protac activity at CRBN/STAT3 in human MOLM16 cells; assay type: cell-based; procedure, shortened: as §3
[9] = target: T1, Signal transducer and activator of transcription 4 (Homo sapiens, UniProt Q14765); experiment: Binding affinity to recombinant human His/SUMO-tagged STAT4 (133 to 705 residues) expressed in Escherichia coli Rosetta (DE3) incubated for 1 hr by fluorescence polarization assay
T1 sequence (Q14765 whole entry): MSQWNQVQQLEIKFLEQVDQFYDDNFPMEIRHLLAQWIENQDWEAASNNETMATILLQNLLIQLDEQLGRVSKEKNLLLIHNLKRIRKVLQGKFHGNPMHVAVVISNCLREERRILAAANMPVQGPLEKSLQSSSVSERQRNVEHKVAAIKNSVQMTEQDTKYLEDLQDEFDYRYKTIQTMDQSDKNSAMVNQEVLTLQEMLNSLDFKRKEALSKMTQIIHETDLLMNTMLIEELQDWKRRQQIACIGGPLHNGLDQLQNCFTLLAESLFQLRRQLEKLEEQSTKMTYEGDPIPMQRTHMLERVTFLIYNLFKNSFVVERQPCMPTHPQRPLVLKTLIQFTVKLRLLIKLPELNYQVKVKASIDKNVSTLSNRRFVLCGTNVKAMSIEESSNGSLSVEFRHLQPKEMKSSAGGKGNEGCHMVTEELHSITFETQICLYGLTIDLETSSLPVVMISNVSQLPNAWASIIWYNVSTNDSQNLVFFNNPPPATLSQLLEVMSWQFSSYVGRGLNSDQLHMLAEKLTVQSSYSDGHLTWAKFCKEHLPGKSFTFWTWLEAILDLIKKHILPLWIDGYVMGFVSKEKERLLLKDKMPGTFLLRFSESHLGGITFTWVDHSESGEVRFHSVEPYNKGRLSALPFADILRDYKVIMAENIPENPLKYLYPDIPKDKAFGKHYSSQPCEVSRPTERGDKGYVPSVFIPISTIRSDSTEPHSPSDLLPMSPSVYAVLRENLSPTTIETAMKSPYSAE

Mus musculus [10] = experiment: In vivo degradation of phosphorylated STAT3 Y705 in SCID mouse xenografted with MOLM-16 cells at 50 mg/kg, iv measured upto 72 hrs by Western blot analysis relative to control; assay type: functional; procedure, shortened: as §1
Homo sapiens [11] = organism: Homo sapiens; experiment: Selectivity index, ratio of protac activity at CRBN/STAT6 in human SUDHL1 cells to protac activity at CRBN/STAT3 in human SUDHL1 cells; assay type: cell-based
Procedure, shortened: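 SU-DHL-1 cells treated 18 h with compound at 0.01–10 μM, or controls at 10 μM. Immunoblotting used SDS–PAGE, PVDF transfer, 1 h block in 5% blocker/TBST, primary and secondary antibodies and chemiluminescence. Levels of other STAT family members compared with STAT3 to express degradation selectivity.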

Mus musculus [12] = experiment: In vivo degradation of STAT3 in SCID mouse xenografted with MOLM-16 cells at 50 mg/kg, iv measured upto 1 hr by Western blot analysis relative to control; assay type: functional; procedure, shortened: as §1
[13] = target: Protein cereblon/Signal transducer and activator of transcription 4 (Homo sapiens) (UniProt Q96SW2+Q14765); experiment: Protac activity at CRBN/STAT4 in human MOLM16 cells assessed as degradation of STAT4 at 0.01 to 10 uM incubated for 4 hrs by Western blot analysis; assay type: cell-based; procedure, shortened: as §2
[14] = target: Protein cereblon/Signal transducer and activator of transcription 1-alpha/beta (Homo sapiens) (UniProt P42224+Q96SW2); experiment: Protac activity at CRBN/STAT1 in human MOLM16 cells assessed as degradation of STAT1 at 0.01 to 10 uM incubated for 4 hrs by Western blot analysis; assay type: cell-based; procedure, shortened: as §2
Mus musculus [15] = experiment: In vivo degradation of STAT3 in CD1 mouse at 25 mg/kg, iv measured upto 48 hrs by Western blot analysis; assay type: functional, organism-based
Procedure, shortened: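 Female CD-1 mice given a single intravenous dose in 10% PEG400 + 90% PBS, or vehicle. Euthanized at set time points. Spleen harvested and lysates immunoblotted for STAT3.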

Homo sapiens [16] = organism: Homo sapiens; experiment: Selectivity index, ratio of protac activity at CRBN/STAT5B in human MOLM16 cells to protac activity at CRBN/STAT3 in human MOLM16 cells; assay type: cell-based; procedure, shortened: as §3

Protein cereblon/Signal transducer and activator of transcription 4 (Homo sapiens), sequence (Q96SW2 whole entry, looked up, one chain of several): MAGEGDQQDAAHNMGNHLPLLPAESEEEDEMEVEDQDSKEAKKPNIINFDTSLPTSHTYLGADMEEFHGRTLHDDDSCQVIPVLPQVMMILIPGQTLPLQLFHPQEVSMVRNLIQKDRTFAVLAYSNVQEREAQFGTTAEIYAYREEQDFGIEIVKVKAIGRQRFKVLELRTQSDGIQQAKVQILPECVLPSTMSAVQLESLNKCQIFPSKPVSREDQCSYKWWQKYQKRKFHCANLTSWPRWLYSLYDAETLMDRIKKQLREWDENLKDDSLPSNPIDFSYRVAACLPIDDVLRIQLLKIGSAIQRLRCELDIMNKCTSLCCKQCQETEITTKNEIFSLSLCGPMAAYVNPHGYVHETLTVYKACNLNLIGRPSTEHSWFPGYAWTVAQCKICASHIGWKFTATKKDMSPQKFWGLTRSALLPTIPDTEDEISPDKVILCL
Protein cereblon/Signal transducer and activator of transcription 5A (Homo sapiens), sequence (P42229 whole entry, looked up): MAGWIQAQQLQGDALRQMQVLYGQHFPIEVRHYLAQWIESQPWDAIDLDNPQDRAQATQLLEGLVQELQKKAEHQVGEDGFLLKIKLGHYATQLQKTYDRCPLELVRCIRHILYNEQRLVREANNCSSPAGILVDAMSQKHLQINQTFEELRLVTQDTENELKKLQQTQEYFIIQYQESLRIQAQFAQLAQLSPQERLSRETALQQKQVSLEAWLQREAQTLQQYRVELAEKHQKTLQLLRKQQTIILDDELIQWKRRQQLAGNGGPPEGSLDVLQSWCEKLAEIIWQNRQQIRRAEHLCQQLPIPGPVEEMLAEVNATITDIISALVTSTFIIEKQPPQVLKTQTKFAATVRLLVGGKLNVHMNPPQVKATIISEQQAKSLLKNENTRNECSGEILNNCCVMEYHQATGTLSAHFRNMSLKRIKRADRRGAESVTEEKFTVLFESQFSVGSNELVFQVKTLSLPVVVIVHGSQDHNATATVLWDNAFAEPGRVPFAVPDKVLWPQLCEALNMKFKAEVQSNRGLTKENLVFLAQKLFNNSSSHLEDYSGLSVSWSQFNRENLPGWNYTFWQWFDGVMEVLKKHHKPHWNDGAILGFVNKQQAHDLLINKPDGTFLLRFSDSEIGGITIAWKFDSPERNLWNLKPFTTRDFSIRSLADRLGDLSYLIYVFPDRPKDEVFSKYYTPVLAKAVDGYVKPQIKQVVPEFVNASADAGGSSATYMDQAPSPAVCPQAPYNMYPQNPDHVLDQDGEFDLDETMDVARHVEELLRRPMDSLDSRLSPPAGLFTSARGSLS
Protein cereblon/Signal transducer and activator of transcription 5A (Homo sapiens), sequence (Q96SW2 whole entry, looked up): as the sequence (Q96SW2 whole entry, looked up, one chain of several) above
Protein cereblon/Signal transducer and activator of transcription 3, sequence (P40763 2-770 limits assumed): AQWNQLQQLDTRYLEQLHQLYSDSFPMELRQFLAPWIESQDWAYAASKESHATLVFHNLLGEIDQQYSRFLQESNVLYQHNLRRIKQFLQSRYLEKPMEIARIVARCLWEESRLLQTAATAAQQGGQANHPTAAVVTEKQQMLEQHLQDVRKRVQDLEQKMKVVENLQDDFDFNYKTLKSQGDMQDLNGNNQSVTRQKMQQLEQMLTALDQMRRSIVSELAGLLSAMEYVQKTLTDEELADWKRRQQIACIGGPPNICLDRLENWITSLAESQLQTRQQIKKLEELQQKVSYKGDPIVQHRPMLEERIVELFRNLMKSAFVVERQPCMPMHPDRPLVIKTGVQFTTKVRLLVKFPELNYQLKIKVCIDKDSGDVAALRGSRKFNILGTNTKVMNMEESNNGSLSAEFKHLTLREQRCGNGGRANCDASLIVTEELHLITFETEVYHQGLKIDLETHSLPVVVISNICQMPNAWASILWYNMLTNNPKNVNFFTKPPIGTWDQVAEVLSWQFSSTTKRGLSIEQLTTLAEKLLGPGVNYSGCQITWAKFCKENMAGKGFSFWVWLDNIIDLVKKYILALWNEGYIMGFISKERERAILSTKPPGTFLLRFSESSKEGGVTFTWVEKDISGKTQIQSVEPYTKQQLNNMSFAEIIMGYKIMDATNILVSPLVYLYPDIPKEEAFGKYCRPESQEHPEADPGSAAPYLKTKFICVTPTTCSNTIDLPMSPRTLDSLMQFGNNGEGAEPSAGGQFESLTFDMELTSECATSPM
Protein cereblon/Signal transducer and activator of transcription 3, sequence (Q96SW2 whole entry partner): as the sequence (Q96SW2 whole entry, looked up, one chain of several) above

Q: With NC(=O)CC[C@H](NC(=O)[C@@H]1CC[C@@H]2CCN(C(=O)CCCCCC#Cc3cccc4c3CN(C3CCC(=O)NC3=O)C4=O)C[C@H](NC(=O)c3cc4cc(C(F)(F)P(=O)(O)O)ccc4[nH]3)C(=O)N21)C(=O)NC(c1ccccc1)c1ccccc1 (stereo partly specified) as the compound, how does the Activity (Mus musculus [1]) read?
A: The Activity was over 90%.

Q: And the Activity [2]?
A: The Activity was “inactive”.

Q: What about the Activity [3] of the same compound?
A: The Activity was 100%.

Q: What about the Ratio (Homo sapiens [4]) of the same compound?
A: Its Ratio is over 100.

Q: And the Activity [5]?
A: The Activity was “Active”.

Q: And the Ratio (Homo sapiens [6])?
A: Its Ratio is over 100.

Q: What about the Ratio (Homo sapiens [7]) of the same compound?
A: Its Ratio is over 100.

Q: What about the Ratio (Homo sapiens [8]) of the same compound?
A: Its Ratio is over 100.

Q: What about the Kd [9] of the same compound?
A: The Kd was 1000 nM.

Q: What about the Activity (Mus musculus [10]) of the same compound?
A: The Activity was over 90%.

Q: What about the Ratio (Homo sapiens [11]) of the same compound?
A: Its Ratio is over 100.

Q: And the Activity (Mus musculus [12])?
A: The Activity was over 95%.

Q: And the Activity [13]?
A: The Activity was “inactive”.

Q: What about the Activity [14] of the same compound?
A: The Activity was “inactive”.

Q: And the Activity (Mus musculus [15])?
A: Its Activity is “Active”.

Q: And the Ratio (Homo sapiens [16])?
A: The Ratio was over 100.
